A word on the IC50: it is the concentration that inhibits the measured activity by half.

The values that follow come from publication PMC10318414 (RSC Advances, 2023).

*1 amine or outer side, *2 acyl side, *3 side chain or, on linkers, in order; H or OH if unused. Where a SMILES comes first, the peptide text is derived from it. Bridges are numbered along the chain shown (N, C = ends). Biphenyl(4,4'-CH2)2 = c1cc(-c2ccc(C[*:2])cc2)ccc1C[*:1]; mXylylene = c1cc(C[*:1])cc(C[*:2])c1; oXylylene = c1ccc(C[*:2])c(C[*:1])c1; pXylylene = c1cc(C[*:2])ccc1C[*:1]

For assay [1], the system named is human colon cancer cell line (HCT116). Put plainly: CCK8 cell proliferation assay, HCT116. The class given is cell-based. The note with it: read-out: IC50 (μM) HCT116; CCK8, 48 h peptide treatment, 0.78–25 μM, OD 450 nm. Summed up:
(§1)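 Cells kept in DMEM with 10% FBS and 1% penicillin-streptomycin at 37 °C, 5% CO2. Seeded at 3 × 10^3 cells/well and grown for 24 h. Treated with or without peptide (0.78, 1.56, 3.125, 6.25, 12.5, 25 μM) for 48 h. Medium then switched to serum-free; CCK-8 added 10 μL/well for 1 h at 37 °C. OD read at 450 nm; IC50 obtained by curve fitting.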
For orientation: Tetrazolium dyes change colour on reduction, which living cells bring about.

Another assay relates to glioma cell line (U87). The assay can be described thus: CCK8 cell proliferation assay, U87. The class given is cell-based, human. Particulars: read-out: IC50 (μM) U87; CCK8, 48 h peptide treatment, 0.78–25 μM, OD 450 nm. Summed up:
as §1

Assay [2] relates to human breast cancer cell line (MCF-7). Put plainly: CCK8 cell proliferation assay, MCF-7. Type of assay: cell-based. Particulars: read-out: IC50 (μM) MCF-7; CCK8, 48 h peptide treatment, 0.78–25 μM, OD 450 nm. Put shortly: as §1
Assay [3] relates to MCF-7 cells. Put plainly: Annexin V-FITC/PI apoptosis assay by flow cytometry. The class given is cell-based, human. Particulars: MCF-7, 10 μM peptide. For orientation: Flow cytometry measures light scatter and fluorescence of single cells or particles in a stream.
For assay [4], the system named is MCF-7 cells. Put plainly: In vitro transwell migration assay. The class given is cell-based, human. The note with it: MCF-7, transwell 8 μm pore, 48 h, compared with control group, n = 3.
Assay [5] concerns MCF-7 cells. Put plainly: Calcein-AM/PI cell viability staining. Type of assay: cell-based, human. The note with it: MCF-7, 10 μM peptide, 24 hours. Put shortly: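 MCF-7 seeded at 5 × 10^3 cells/well and held at 37 °C for 24 h. Peptide added at a final 10 μM for another 24 h. Cells stained with a PBS working solution of calcein-AM (2 μM) and PI (4.5 μM) at 37 °C for 15 min. Live/dead fluorescence imaged on a high-content screening system.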

As for `CC(C)C[C@H](NC(=O)[C@H](CC(C)C)NC(=O)[C@H](CC(=O)O)NC(=O)[C@H](CCCCN)NC(=O)[C@H](Cc1ccccc1)NC(=O)CN)C(=O)N[C@@H](CCCCN)C(=O)NCC(=O)N[C@@H](C)C(=O)N[C@@H](C)C(=O)N[C@@H](CCCCN)C(=O)N[C@H]1CSCc2ccc(cc2)CSC[C@@H](C(=O)N[C@H](C(=O)N[C@@H](CC(C)C)C(=O)N[C@@H](Cc2ccccc2)C(N)=O)C(C)C)NC(=O)[C@H](CCCCN)NC(=O)[C@H](C(C)C)NC(=O)[C@H](CC(C)C)NC1=O` [Peptide A8-3-p] (H-GFKDLLKGAAKCLVKCVLF-NH2; linker 12-16 via pXylylene), the half-maximal inhibitory concentration (IC50) in assay [1] is 11.2 µM; in the assay with glioma cell line (U87), 14.4 µM; in assay [2], 11.7 µM.
Taken in the same sequence, the figures for `CC(C)C[C@H](NC(=O)[C@H](CC(C)C)NC(=O)[C@H](CC(=O)O)NC(=O)[C@H](CCCCN)NC(=O)[C@H](Cc1ccccc1)NC(=O)CN)C(=O)N[C@@H](CCCCN)C(=O)NCC(=O)N[C@@H](C)C(=O)N[C@@H](C)C(=O)N[C@@H](CCCCN)C(=O)N[C@H]1CSCc2ccccc2CSC[C@@H](C(=O)N[C@H](C(=O)N[C@@H](CC(C)C)C(=O)N[C@@H](Cc2ccccc2)C(N)=O)C(C)C)NC(=O)[C@H](CCCCN)NC(=O)[C@H](C(C)C)NC(=O)[C@H](CC(C)C)NC1=O` [Peptide A8-3-o] (H-GFKDLLKGAAKCLVKCVLF-NH2; linker 12-16 via oXylylene) were 7.68 µM, 9.28 µM and 6.03 µM.
Taken in the same sequence, the figures for `CC(C)C[C@H](NC(=O)[C@H](CC(C)C)NC(=O)[C@H](CC(=O)O)NC(=O)[C@H](CCCCN)NC(=O)[C@H](Cc1ccccc1)NC(=O)CN)C(=O)N[C@@H](CCCCN)C(=O)NCC(=O)N[C@@H](C)C(=O)N[C@@H](C)C(=O)N[C@@H](CCCCN)C(=O)N[C@H]1CSCc2cccc(c2)CSC[C@@H](C(=O)N[C@H](C(=O)N[C@@H](CC(C)C)C(=O)N[C@@H](Cc2ccccc2)C(N)=O)C(C)C)NC(=O)[C@H](CCCCN)NC(=O)[C@H](C(C)C)NC(=O)[C@H](CC(C)C)NC1=O` [Peptide A8-3-m] (H-GFKDLLKGAAKCLVKCVLF-NH2; linker 12-16 via mXylylene) were 9.21 µM, 8.69 µM and 7.8 µM.
With `CC(C)C[C@@H]1NC(=O)[C@H](C)NC(=O)[C@H](CCCCN)NC(=O)[C@H](C)NC(=O)[C@@H](NC(=O)CNC(=O)[C@H](CCCCN)NC(=O)[C@H](CC(C)C)NC(=O)[C@H](CC(C)C)NC(=O)[C@H](CC(=O)O)NC(=O)[C@H](CCCCN)NC(=O)[C@H](Cc2ccccc2)NC(=O)CN)CSCc2ccc(cc2)-c2ccc(cc2)CSC[C@@H](C(=O)N[C@H](C(=O)N[C@@H](CC(C)C)C(=O)N[C@@H](Cc2ccccc2)C(N)=O)C(C)C)NC(=O)[C@H](CCCCN)NC(=O)[C@H](C(C)C)NC1=O` [Peptide A8-4-Dp] (H-GFKDLLKGCAKALVKCVLF-NH2; linker 9-16 via Biphenyl(4,4'-CH2)2), the “Number of apoptotic cells versus Ascaphin-8 and normal medium” value with MCF-7 cells [3] is “significantly higher”. In addition, the 50% inhibitory concentration (IC50) in assay [1] was found to be 3.03 µM; with glioma cell line (U87), 3.63 µM; in assay [2], 2.99 µM. Besides, the “Migration through the polycarbonate membrane” value in the assay with MCF-7 cells [4] is “rarely migrated”. The “Calcein-AM/PI fluorescence of cells” value in the assay on MCF-7 cells [5] is on record as “a large amount of red fluorescence”.
